From ChEMBL document CHEMBL2021898, “Prenylated acylphloroglucinols, chipericumins A-D, from Hypericum chinense” (J Nat Prod, 2012)

What was measured:
L1210 = assay: Cytotoxicity against mouse L1210 cells incubated for 48 hrs at 37 degC; assay type: functional, cell-based; settings: L1210, 48 h
How it was run: (§1)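 Human epidermoid carcinoma KB and murine leukemia L1210 cells were cultured with test compounds at various concentrations, dissolved in 1% DMSO, in 100 μL medium at 37 °C for 48 h. IC50 was taken from a plot of log concentration against growth rate of treated cells. Paclitaxel was the positive control.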

Bacillus subtilis = assay: Antimicrobial activity against Bacillus subtilis by broth micro-dilution method; assay type: functional
Cryptococcus neoformans = assay: Antimicrobial activity against Cryptococcus neoformans by broth micro-dilution method; assay type: functional, organism-based
Candida albicans = assay: Antimicrobial activity against Candida albicans by broth micro-dilution method; assay type: functional, organism-based
KB = assay: Cytotoxicity against human KB cells incubated for 48 hrs at 37 degC; assay type: functional, cell-based; how it was run: as §1
Escherichia coli = assay: Antimicrobial activity against Escherichia coli by broth micro-dilution method; assay type: functional
Staphylococcus aureus = assay: Antimicrobial activity against Staphylococcus aureus by broth micro-dilution method; assay type: functional
Micrococcus luteus = assay: Antimicrobial activity against Micrococcus luteus by broth micro-dilution method; assay type: functional
Aspergillus niger = assay: Antimicrobial activity against Aspergillus niger by broth micro-dilution method; assay type: functional, organism-based
[1] = system: Trichophyton mentagrophytes; assay: Antimicrobial activity against Trichophyton mentagrophytes by broth micro-dilution method; assay type: functional, organism-based

SMILES	MIC (Bacillus subtilis) [µg/mL]	IC50 (Cryptococcus neoformans) [µg/mL]	IC50 (Candida albicans) [µg/mL]	MIC (Escherichia coli) [µg/mL]	MIC (Staphylococcus aureus) [µg/mL]	MIC (Micrococcus luteus) [µg/mL]	IC50 (Aspergillus niger) [µg/mL]	IC50 [1] [µg/mL]	IC50 (L1210)	IC50 (KB)
CCC(C)C(=O)C1=C(O)[C@@](C)(CC=C(C)C)C(=O)[C@@]2(C[C@H]3[C@@H](CC[C@@]3(C)O)[C@](C)(O)C2)C1=O (relative stereo)	> 32	> 32	> 32	> 32	> 32	> 32	> 32	> 32	> 10 µg/mL	> 10 µg/mL
CCC(C)C(=O)C1=C2O[C@H](C(C)(C)O)C[C@]2(C)C(=O)[C@]2(C[C@H]3[C@@H](CC[C@@]3(C)O)[C@](C)(O)C2)C1=O (some centres not stated) [CHIPERICUMIN B]	> 32	> 32	> 32	> 32	> 32	> 32	> 32	> 32	> 10 µg/mL	> 10 µg/mL
CC(=O)O[C@H]1C(=O)[C@@]2(C)[C@H]([C@H](OC(=O)c3ccccc3)[C@]3(O)C[C@H](OC(=O)[C@H](O)[C@@H](NC(=O)c4ccccc4)c4ccccc4)C(C)=C1C3(C)C)[C@]1(OC(C)=O)CO[C@@H]1C[C@@H]2O [PACLITAXEL]									120 nM	4.5 nM

Further lines, with some results ahead:

MIC (Bacillus subtilis) [µg/mL]	IC50 (Cryptococcus neoformans) [µg/mL]	IC50 (Candida albicans) [µg/mL]	MIC (Escherichia coli) [µg/mL]	MIC (Staphylococcus aureus) [µg/mL]	MIC (Micrococcus luteus) [µg/mL]	IC50 (Aspergillus niger) [µg/mL]	IC50 [1] [µg/mL]	SMILES	IC50 (L1210)	IC50 (KB)
> 32	> 32	> 32	> 32	> 32	> 32	> 32	> 32	CC(C)C(=O)C1=C2O[C@H](C(C)(C)O)C[C@]2(C)C(=O)[C@]2(C[C@H]3[C@@H](CC[C@@]3(C)O)[C@](C)(O)C2)C1=O (relative stereo)	> 10 µg/mL	> 10 µg/mL
> 32	> 32	> 32	> 32	> 32	> 32	> 32	> 32	CC(C)=CC[C@]1(C)C(=O)[C@@]2(C[C@H]3[C@@H](CC[C@@]3(C)O)[C@](C)(O)C2)C(=O)C(C(=O)C(C)C)=C1O (relative stereo)	> 10 µg/mL	> 10 µg/mL
